Results from the M2OR odorant receptor database.

How the values were obtained:
Settings in all cases: stereoisomer not certain
OR2J2 (Homo sapiens) = molecular target: T1, OR2J2 (Homo sapiens) (UniProt O76002)
T1 sequence (whole entry): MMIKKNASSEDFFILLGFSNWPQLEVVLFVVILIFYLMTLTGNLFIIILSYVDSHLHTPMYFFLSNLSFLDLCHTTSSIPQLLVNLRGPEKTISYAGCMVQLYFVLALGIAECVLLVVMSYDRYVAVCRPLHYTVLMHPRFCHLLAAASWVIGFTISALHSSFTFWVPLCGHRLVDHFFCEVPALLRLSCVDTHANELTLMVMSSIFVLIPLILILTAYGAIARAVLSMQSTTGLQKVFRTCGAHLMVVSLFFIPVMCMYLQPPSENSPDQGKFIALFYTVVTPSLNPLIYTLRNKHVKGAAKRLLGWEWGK
Summary of the method: (§1)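 Whether a receptor–molecule pair is responsive (active) rests on the original authors' judgment that its measured signal was statistically different from baseline. Pairs without that judgment are non-responsive (inactive). Sources used varied assay methods, commonly transient luciferase assays in mammalian cell lines.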

OR2G2 (Homo sapiens) = molecular target: T2, OR2G2 (Homo sapiens) (UniProt Q8NGZ5)
T2 sequence (whole entry): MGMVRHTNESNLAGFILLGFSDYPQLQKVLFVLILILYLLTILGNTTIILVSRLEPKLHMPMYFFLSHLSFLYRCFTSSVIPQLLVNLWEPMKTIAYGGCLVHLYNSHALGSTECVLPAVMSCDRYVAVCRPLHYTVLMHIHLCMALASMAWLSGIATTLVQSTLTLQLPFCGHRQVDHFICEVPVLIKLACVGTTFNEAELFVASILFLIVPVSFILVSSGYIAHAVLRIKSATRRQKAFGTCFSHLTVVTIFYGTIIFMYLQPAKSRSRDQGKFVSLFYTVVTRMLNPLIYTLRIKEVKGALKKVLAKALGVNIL
Summary of the method: as §1

OR2D3 (Homo sapiens) = OR2D3 (Homo sapiens) (UniProt Q8NGH3)
Sequence of OR2D3 (Homo sapiens) (Q8NGH3 whole entry): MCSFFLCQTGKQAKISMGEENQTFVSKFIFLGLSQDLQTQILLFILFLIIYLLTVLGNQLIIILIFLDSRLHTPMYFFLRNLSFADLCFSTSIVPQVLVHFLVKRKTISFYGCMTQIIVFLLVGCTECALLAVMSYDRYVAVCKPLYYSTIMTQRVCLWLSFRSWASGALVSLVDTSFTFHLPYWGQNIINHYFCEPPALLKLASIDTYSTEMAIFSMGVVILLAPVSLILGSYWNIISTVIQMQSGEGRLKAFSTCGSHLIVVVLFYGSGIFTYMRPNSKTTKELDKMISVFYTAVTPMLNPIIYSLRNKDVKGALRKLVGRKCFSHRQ
Summary of the method: as §1

OR2F1 (Homo sapiens) = OR2F1 (Homo sapiens) (UniProt Q13607)
Sequence of OR2F1 (Homo sapiens) (Q13607 whole entry): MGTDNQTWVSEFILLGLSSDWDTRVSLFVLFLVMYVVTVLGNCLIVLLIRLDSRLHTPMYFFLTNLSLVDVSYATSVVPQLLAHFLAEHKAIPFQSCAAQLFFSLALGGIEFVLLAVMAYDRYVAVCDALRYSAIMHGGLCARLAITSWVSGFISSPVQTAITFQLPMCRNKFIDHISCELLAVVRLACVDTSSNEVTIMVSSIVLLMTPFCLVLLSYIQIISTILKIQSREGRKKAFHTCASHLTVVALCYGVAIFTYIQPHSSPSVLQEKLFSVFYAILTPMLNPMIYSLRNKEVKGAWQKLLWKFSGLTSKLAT
Summary of the method: as §1

OR2F2 (Homo sapiens) = OR2F2 (Homo sapiens) (UniProt O95006)
Sequence of OR2F2 (Homo sapiens) (O95006 whole entry): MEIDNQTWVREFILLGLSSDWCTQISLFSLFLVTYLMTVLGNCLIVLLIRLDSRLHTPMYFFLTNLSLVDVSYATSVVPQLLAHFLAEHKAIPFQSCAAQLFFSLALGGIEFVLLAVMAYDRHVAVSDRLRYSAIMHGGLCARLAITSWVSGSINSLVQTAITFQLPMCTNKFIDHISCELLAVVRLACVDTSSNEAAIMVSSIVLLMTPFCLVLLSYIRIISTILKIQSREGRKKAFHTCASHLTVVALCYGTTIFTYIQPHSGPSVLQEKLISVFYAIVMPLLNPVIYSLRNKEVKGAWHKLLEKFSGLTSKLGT
Summary of the method: as §1

OR2G3 (Homo sapiens) = OR2G3 (Homo sapiens) (UniProt Q8NGZ4)
Sequence of OR2G3 (Homo sapiens) (Q8NGZ4 whole entry): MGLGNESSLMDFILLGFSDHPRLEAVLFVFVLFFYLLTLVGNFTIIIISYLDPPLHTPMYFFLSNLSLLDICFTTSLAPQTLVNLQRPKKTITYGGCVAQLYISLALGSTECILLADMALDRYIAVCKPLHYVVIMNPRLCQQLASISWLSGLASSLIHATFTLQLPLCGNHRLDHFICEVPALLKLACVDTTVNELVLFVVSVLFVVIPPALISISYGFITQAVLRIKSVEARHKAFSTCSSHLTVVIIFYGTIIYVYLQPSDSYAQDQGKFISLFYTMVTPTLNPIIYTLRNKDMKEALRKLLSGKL
Summary of the method: as §1

OR2G6 (Homo sapiens) = OR2G6 (Homo sapiens) (UniProt Q5TZ20)
Sequence of OR2G6 (Homo sapiens) (Q5TZ20 whole entry): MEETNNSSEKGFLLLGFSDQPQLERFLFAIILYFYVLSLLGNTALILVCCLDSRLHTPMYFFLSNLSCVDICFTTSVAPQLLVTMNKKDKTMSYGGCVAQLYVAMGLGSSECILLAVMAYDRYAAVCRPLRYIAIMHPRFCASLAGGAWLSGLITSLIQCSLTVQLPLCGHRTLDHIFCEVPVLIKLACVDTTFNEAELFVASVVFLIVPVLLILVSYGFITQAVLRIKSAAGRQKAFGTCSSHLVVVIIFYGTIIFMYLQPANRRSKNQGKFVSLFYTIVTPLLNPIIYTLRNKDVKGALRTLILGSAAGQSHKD
Summary of the method: as §1

OR2H1 (Homo sapiens) = OR2H1 (Homo sapiens) (UniProt Q9GZK4)
Sequence of OR2H1 (Homo sapiens) (Q9GZK4 whole entry): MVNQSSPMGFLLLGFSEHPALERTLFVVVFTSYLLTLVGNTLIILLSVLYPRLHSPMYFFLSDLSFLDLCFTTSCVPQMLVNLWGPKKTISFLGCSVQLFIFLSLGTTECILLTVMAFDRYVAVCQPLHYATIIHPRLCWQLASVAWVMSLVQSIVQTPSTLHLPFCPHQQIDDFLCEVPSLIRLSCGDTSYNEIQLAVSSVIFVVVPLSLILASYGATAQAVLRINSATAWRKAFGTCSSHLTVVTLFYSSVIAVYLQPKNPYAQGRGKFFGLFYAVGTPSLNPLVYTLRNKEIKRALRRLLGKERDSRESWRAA
Summary of the method: as §1

OR2H2 (Homo sapiens) = molecular target: T3, OR2H2 (Homo sapiens) (UniProt O95918)
T3 sequence (whole entry): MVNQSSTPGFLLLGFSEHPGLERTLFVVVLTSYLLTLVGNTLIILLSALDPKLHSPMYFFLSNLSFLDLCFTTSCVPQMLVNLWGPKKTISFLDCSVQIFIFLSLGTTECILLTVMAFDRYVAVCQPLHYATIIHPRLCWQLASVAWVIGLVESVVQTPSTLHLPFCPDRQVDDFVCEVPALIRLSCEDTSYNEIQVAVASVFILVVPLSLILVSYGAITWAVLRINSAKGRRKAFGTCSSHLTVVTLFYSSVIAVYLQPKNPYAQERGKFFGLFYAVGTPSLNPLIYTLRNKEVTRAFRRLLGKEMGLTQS
Summary of the method: as §1

OR2J1 (Homo sapiens) = OR2J1 (Homo sapiens) (UniProt Q9GZK6)
Sequence of OR2J1 (Homo sapiens) (Q9GZK6 whole entry): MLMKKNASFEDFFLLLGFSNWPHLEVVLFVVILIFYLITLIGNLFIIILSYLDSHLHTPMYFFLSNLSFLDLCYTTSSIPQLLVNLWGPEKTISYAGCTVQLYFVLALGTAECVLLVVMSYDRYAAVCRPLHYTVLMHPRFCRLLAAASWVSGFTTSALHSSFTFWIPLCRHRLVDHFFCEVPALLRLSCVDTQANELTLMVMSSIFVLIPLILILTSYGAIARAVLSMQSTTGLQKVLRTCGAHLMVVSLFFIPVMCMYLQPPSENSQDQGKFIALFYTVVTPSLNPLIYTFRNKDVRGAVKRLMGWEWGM
Summary of the method: as §1

OR2J3 (Homo sapiens) = molecular target: T4, OR2J3 (Homo sapiens) (UniProt O76001)
T4 sequence (whole entry): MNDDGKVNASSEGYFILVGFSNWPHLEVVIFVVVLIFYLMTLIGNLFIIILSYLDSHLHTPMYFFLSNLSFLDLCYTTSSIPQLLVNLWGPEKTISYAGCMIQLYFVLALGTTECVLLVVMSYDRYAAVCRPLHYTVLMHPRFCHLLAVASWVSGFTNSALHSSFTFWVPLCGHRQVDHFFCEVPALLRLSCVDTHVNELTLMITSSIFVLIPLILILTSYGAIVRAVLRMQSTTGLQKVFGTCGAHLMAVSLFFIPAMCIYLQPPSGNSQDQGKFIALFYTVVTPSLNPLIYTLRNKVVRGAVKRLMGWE
Summary of the method: as §1

OR2J3 = test system: OR2J3
Sequence of OR2J3 (as listed by the source): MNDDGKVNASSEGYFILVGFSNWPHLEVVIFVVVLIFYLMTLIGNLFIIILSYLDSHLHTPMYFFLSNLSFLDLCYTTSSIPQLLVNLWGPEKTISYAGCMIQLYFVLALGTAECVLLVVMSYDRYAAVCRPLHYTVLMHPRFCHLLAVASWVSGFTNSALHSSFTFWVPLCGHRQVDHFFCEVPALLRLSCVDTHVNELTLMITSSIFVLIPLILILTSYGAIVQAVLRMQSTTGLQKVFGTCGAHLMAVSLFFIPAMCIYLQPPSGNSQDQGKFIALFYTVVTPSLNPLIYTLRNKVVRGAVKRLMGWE
Summary of the method: as §1

OR2D2 S148P I163T M202T = test system: OR2D2 S148P I163T M202T
Summary of the method: as §1

OR2D3 R155W = test system: OR2D3 R155W
Sequence of OR2D3 R155W (as listed by the source, stated change not applied): as the sequence (Q8NGH3 whole entry) above, with R155W counted along it
Summary of the method: as §1

OR2G2 L167P R236G = test system: OR2G2 L167P R236G
Summary of the method: as §1

OR2G3 I289V = test system: OR2G3 I289V
Sequence of OR2G3 I289V (as listed by the source, stated change not applied): as the sequence (Q8NGZ4 whole entry) above, with I289V counted along it
Summary of the method: as §1

OR2H2 = test system: OR2H2
Sequence of OR2H2 (as listed by the source): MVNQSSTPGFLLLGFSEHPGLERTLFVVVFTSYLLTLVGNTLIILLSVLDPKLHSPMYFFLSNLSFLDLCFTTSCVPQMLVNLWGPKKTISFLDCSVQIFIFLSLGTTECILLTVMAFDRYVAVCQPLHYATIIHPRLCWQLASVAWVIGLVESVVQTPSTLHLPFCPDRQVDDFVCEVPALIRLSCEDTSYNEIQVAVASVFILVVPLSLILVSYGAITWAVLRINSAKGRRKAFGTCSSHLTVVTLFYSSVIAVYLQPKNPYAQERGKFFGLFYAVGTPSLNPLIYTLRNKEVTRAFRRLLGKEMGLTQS
Summary of the method: as §1

OR2J1 L14I V182A = test system: OR2J1 L14I V182A
Summary of the method: as §1

OR2J2 [1] = test system: OR2J2
Summary of the method: as §1
Target sequence in this assay (as listed by the source): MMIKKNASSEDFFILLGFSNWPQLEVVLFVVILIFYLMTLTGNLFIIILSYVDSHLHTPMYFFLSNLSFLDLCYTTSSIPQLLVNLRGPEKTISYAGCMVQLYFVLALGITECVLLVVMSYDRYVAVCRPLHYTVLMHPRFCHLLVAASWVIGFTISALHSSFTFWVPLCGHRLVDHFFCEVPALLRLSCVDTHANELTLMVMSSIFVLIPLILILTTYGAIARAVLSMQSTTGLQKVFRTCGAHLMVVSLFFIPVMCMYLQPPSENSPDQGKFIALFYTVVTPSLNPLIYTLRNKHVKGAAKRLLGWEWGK

OR2J2 [2] = test system: OR2J2; remark: listed apart in the source
Summary of the method: as §1
Target sequence in this assay (as listed by the source): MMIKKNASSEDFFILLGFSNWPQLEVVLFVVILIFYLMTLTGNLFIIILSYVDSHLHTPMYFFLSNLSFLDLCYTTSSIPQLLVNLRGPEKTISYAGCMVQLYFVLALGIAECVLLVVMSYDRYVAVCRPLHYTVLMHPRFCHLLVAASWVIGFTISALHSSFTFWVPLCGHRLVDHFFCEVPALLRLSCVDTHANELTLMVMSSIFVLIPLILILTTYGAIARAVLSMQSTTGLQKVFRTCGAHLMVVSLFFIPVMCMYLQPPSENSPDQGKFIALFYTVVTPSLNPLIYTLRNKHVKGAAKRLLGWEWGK

Measured: odorant receptor agonist call;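 note: active if original authors judged signal statistically different from baseline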

O=c1cc(O)c2ccccc2o1
inactive: OR2J2 (Homo sapiens)

C=CCc1ccccc1
inactive: OR2J2 (Homo sapiens)

C=CCc1ccc(OC)cc1
inactive: OR2G2 (Homo sapiens)

Cc1c([N+](=O)[O-])c(C)c([N+](=O)[O-])c(C(C)(C)C)c1[N+](=O)[O-]
active: OR2J3 (Homo sapiens)
inactive: OR2D3 (Homo sapiens) | OR2F1 (Homo sapiens) | OR2F2 (Homo sapiens) | OR2G2 (Homo sapiens) | OR2G3 (Homo sapiens) | OR2G6 (Homo sapiens) | OR2H1 (Homo sapiens) | OR2H2 (Homo sapiens) | OR2J1 (Homo sapiens) | OR2J2 (Homo sapiens)

CCC1CCC(=O)O1 (centres undefined)
inactive: OR2J2 (Homo sapiens)

O=Cc1ccccc1
inactive: OR2G2 (Homo sapiens)

O=CC=Cc1ccccc1
active: OR2J3 (Homo sapiens) | OR2J3
inactive: OR2H2 (Homo sapiens)

C=CCOC(=O)Cc1ccccc1
not listed: OR2J3 | OR2J2 [2]
inactive: all other assays above

CCCCOC(=O)c1ccccc1N
active: OR2J2 [2] | OR2J2 [1]
